According to ChEMBL document CHEMBL1137618, “Synthesis and structure-activity relationship studies of 3,6-diazabicyclo[3.2.0]heptanes as novel alpha4beta2 nicotinic acetylcholine receptor selective agonists” (J Med Chem, 2007):

Legend:
[1] = Displacement of [3H]cytisine from neuronal nicotinic acetylcholine receptor in rat brain membrane; assay type: cell membranes
[2] = target: T1, Neuronal acetylcholine receptor; alpha3/beta4 (Homo sapiens, UniProt P30926+P32297); experiment: Agonist activity at recombinant human alpha3beta4 nAChR expressed in HEK293 cells assessed as induction of calcium influx by FLIPR assay relative to nicotine; assay type: functional, cell-based
Procedure, shortened: (§1)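 HEK-293 lines stably expressing human α4β2 or α3β4 nAChR, grown 24-48 h at 37 °C on poly-D-lysine in DMEM/10% FBS. Loaded with 2-4 µM Fluo-4 AM for ~0.75-1 h at room temperature in the dark, in NMDG Ringer pH 7.4. Serial log dilutions added, then peak calcium fluorescence read on FLIPR after buffer-blank subtraction.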

[3] = target: T2, Neuronal acetylcholine receptor; alpha4/beta2 (Homo sapiens, UniProt P17787+P43681); experiment: Agonist activity at recombinant human alpha-4-beta-2 nAChR expressed in HEK293 cells assessed as induction of calcium influx by FLIPR assay relative to nicotine; assay type: functional, cell-based; procedure, shortened: as §1
[4] = target: T1, Neuronal acetylcholine receptor; alpha3/beta4; experiment: Agonist activity at recombinant human alpha-3-beta-4 nAChR expressed in HEK293 cells assessed as induction of calcium influx by FLIPR assay; assay type: functional, cell-based
[5] = target: T2, Neuronal acetylcholine receptor; alpha4/beta2; experiment: Agonist activity at recombinant human alpha-4-beta-2 nAChR expressed in HEK293 cells assessed as induction of calcium influx by FLIPR assay; assay type: functional, cell-based

T2 sequence (P17787 whole entry): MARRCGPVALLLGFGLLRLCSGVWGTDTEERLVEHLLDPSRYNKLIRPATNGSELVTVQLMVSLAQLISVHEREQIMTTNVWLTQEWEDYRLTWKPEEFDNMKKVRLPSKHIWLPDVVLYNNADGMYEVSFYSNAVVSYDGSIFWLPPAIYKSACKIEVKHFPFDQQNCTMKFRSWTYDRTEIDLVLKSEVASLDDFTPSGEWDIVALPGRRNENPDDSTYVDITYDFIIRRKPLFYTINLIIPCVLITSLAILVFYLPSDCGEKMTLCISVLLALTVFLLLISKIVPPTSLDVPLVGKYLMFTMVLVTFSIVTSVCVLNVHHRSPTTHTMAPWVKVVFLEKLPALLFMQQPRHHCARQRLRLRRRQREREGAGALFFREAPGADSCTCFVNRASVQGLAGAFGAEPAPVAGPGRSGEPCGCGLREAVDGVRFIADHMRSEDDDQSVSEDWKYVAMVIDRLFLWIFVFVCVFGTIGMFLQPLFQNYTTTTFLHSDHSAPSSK
T2 sequence (P43681 whole entry): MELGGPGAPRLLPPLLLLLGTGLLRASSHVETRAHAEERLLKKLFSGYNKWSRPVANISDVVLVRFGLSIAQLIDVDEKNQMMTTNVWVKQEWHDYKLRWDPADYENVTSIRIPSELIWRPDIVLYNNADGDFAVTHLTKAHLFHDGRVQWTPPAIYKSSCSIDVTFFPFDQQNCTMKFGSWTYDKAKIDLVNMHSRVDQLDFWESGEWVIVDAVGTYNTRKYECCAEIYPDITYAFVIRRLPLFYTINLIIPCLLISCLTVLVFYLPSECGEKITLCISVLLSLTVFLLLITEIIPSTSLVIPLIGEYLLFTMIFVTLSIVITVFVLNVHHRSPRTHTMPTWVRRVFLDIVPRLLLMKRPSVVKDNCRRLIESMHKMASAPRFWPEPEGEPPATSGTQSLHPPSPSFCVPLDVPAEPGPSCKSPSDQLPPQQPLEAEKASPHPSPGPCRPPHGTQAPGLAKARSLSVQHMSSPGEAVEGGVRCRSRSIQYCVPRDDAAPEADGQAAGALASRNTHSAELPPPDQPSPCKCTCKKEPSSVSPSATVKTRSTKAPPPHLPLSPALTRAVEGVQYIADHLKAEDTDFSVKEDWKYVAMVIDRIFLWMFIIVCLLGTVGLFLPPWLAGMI
T1 sequence (P30926 whole entry): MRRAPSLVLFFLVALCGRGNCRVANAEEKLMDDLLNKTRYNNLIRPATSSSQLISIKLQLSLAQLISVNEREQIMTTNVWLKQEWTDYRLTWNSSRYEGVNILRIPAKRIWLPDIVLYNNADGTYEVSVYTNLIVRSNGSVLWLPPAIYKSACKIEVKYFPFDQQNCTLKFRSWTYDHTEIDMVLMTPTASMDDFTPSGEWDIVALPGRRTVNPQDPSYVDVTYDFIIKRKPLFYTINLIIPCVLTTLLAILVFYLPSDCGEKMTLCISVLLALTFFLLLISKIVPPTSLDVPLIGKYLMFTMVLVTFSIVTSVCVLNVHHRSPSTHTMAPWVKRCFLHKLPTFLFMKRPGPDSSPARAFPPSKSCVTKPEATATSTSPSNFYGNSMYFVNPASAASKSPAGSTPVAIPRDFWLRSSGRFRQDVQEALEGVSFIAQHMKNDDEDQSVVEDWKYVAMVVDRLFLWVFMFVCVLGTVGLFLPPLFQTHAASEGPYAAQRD
T1 sequence (P32297 whole entry): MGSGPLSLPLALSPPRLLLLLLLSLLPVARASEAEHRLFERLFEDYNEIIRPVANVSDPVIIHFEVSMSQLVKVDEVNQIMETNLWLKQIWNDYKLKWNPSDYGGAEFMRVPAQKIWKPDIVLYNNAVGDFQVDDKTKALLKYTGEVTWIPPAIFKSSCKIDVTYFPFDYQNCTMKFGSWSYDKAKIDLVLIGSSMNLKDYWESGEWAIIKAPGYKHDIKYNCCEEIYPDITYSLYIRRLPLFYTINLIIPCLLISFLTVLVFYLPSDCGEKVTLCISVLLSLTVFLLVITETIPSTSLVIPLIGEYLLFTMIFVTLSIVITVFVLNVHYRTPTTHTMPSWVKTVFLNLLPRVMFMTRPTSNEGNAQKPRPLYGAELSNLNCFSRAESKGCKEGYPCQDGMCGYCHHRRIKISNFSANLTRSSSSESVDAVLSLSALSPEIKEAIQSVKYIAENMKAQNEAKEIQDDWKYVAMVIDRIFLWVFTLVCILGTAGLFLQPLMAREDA

Row | Structure (SMILES) | Ki [1] [nM] | Log Ki [1] | Activity [2] [%] | Activity [3] [%] | EC50 ([4]; read-out: EC50) [nM] | EC50 ([4]; read-out: Log EC50 (converted)) [nM] | EC50 ([5]; read-out: EC50) [nM] | EC50 ([5]; read-out: Log EC50 (converted)) [nM]
1 | Cc1cc(N2C[C@H]3CN[C@H]3C2)cnc1Cl | 0.04 | -10.4 | 119 | 228 | 200 | 178 | 700 | 72.4
2 | N#Cc1cncc(N2C[C@@H]3CNC[C@@H]32)c1 | 0.9 | -9.07 | 47 | 34 | 13700 | 12300 | 11400 | 9120
3 | Cc1cc(N2C[C@@H]3CNC[C@@H]32)cnc1Cl | 0.2 | -9.7 | 89 | 134 | 2200 | – | 600 | –
4 | Cc1ncc(N2C[C@@H]3CNC[C@@H]32)cc1C#N | 0.7 | -9.18 | 95 | 116 | 1600 | – | 500 | –
5 | COc1cc(N2C[C@H]3CNC[C@H]32)cnc1Br | 0.2 | -9.68 | 94 | 118 | 1800 | – | 900 | –
6 | c1cncc(N2C[C@H]3CN[C@H]3C2)c1 | 0.1 | -9.96 | 119 | 181 | 6000 | 603 | 300 | –
7 | Cc1cc(N2C[C@@H]3CNC[C@@H]32)cnc1C | 3.1 | -8.51 | 78 | 83 | 12300 | 12000 | 1500 | –
8 | Brc1cncc(N2C[C@@H]3CNC[C@@H]32)c1 | 1.5 | -8.83 | 23 | 20 | 6600 | 3090 | 11400 | 8710
9 | N#Cc1cncc(N2C[C@H]3CN[C@H]3C2)c1 | 0.1 | -9.92 | 102 | 123 | 300 | – | 600 | 417
10 | N#Cc1cncc(N2C[C@@H]3CN[C@@H]3C2)c1 | 1.7 | -8.77 | 84 | 102 | 7100 | – | 14600 | 13200
11 | COc1cc(N2C[C@@H]3CN[C@@H]3C2)cnc1Br | 1.9 | -8.71 | 72 | 64 | 4000 | – | 2200 | –
12 | Brc1cc(N2C[C@H]3CNC[C@H]32)cnc1Br | 0.5 | -9.35 | 94 | 131 | 1100 | – | 6900 | 676
13 | Clc1cncc(N2C[C@H]3CNC[C@H]32)c1 | 3 | -8.53 | 81 | 88 | 23000 | – | 8100 | 7240
14 | c1cncc(N2C[C@@H]3CN[C@@H]3C2)c1 | 1.2 | -8.92 | 90 | 122 | 6100 | – | 1600 | –
15 | Clc1ccc(N2C[C@H]3CNC[C@H]32)cn1 | 1.2 | -8.91 | 104 | 127 | 1100 | – | 600 | 537
16 | Cc1cncc(N2C[C@@H]3CNC[C@@H]32)c1 | 1.1 | -8.94 | 74 | 68 | 16900 | – | 10400 | –
17 | Cc1ncc(N2C[C@H]3CN[C@H]3C2)cc1C#N | 0.06 | -10.22 | 101 | 136 | 90 | – | 500 | 43.7
18 | Clc1cncc(N2C[C@@H]3CN[C@@H]3C2)c1 | 1.9 | -8.72 | 57 | 66 | 25300 | – | 11400 | 9330
19 | Brc1cc(N2C[C@@H]3CN[C@@H]3C2)cnc1Br | 0.3 | -9.52 | 90 | 122 | 1300 | – | 1200 | –
20 | Clc1cc(N2C[C@@H]3CN[C@@H]3C2)cnc1Cl [SOFINICLINE] | 0.3 | -9.53 | 92 | 110 | 1500 | – | 400 | –
21 | Clc1cc(N2C[C@@H]3CN[C@@H]3C2)cnc1Br | 0.2 | -9.62 | 92 | 108 | 600 | – | 400 | –
22 | Cc1cc(N2C[C@H]3CNC[C@H]32)cnc1Cl | 0.2 | -9.7 | 97 | 133 | 600 | – | 200 | 229
23 | Clc1cc(N2C[C@H]3CNC[C@H]32)cnc1Cl | 0.3 | -9.55 | 92 | 117 | 1000 | – | 300 | 263
